Screening data deposited in PubChem BioAssay by Columbia University Molecular Screening Center.
Insulin prom act = TRM-6 insulin promoter activation | TRM-6 cells (human fetal islet line), insulin promoter eGFP reporter, imaging; plate-scaled: unstimulated 0, stimulated control 100 | activation, % at 2 µM | 0.81% of 130,000 active;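 active = activation at 2 µM above a set limit, confirmed on inspection of the cell images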;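 note: share of cells whose green reporter signal exceeds an intensity cutoff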
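test system = TRM-6 insulin promoter–eGFP reporter cells | benchmarks = stimulated versus unstimulated wells as plate controls | read-out basis = percent cells above green-intensity threshold, converted to percent activation versus plate controls | detection = fixed-cell fluorescence microscopy, eGFP plus Hoechst | incubation = tamoxifen pre-incubation 15 h overnight, then compound exposure 48 h at 37 °C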
* = called active by the depositor; [ ] = remark or other dose. This is one part of a sample in which hits are shown more often than they occur.

SMILES	Insulin prom act
CCn1c(Cc2cccc3ccccc23)nnc1SCC(=O)Nc1nccs1	-6
CSc1ccc(S(=O)(=O)Nc2c(C)cccc2C)cc1	-91
COC(=O)c1ccc2c(=O)n(-c3ccccc3F)c(=S)[nH]c2c1	-100
O=C(c1ccc(Cn2c(=S)[nH]c3cc4c(cc3c2=O)OCO4)cc1)N1CCN(c2ncccn2)CC1	7
C=CC[N+](C)(C)C/C(Cl)=C(\Cl)c1ccccc1	-71
COc1ccc(C2(C(=O)Nc3ccc(C(=O)O)cc3)CCOCC2)cc1	-95
CC(C)CN=C(NS(=O)(=O)c1ccccc1)C(Cl)(Cl)Cl	7
O=C(Nc1cc(C(F)(F)F)ccc1N1CCOCC1)c1c(F)c(F)c(F)c(F)c1F	333
COc1ccc(N2CCN(c3ncnc4c3nnn4Cc3ccccc3Cl)CC2)cc1	-8
CC(C)C(NC(=O)C12CC3CC(CC(C3)C1)C2)C(=O)N/N=C/C1=C(N2CCOCC2)C(=C\c2ccc([N+](=O)[O-])cc2)/CC1 (centres undefined)	176
CNc1nc(C)nc(-n2nc(C)cc2C)n1	660*
N#CC1=C(N)C(C#N)(C#N)C(c2cccnc2)C2COCC=C12 (centres undefined)	0
O=C(c1cc([N+](=O)[O-])ccc1N1CCOCC1)N1CCCC1	-7
CCOC(=O)N1CCN(/C=C(\C#N)c2nc3ccccc3s2)CC1	7
Cn1cc(CN2CCCC(CO)(Cc3ccccc3)C2)cn1 (centres undefined)	-7
Cc1ccc(S(=O)(=O)Nc2cccc3c2CCCC3)cc1	3
CCN(CC)CCCN1C(=O)C(O)=C(C(C)=O)C1c1cccc(OC)c1 (centres undefined)	-7
COc1cc([N+](=O)[O-])ccc1NC(=O)CCCOc1cccc(C)c1	-8
CC1(C)CC(=O)C=C(NC2=CC3OC(c4ccccc4)OCC3OC2=O)C1 (centres undefined)	-7
CCOC(=O)c1cnc(SCc2cccc3ccccc23)nc1N	0
O=C(Nc1nc2c(s1)CCc1ccccc1-2)c1ccco1	0
Cn1ccnc1Sc1ccc(/C=N/NC(=O)c2ccccc2O)cc1[N+](=O)[O-]	7
COc1ccc(CCNC2CC(=O)N(N(C)C)C2=O)cc1OC (centres undefined)	-3
O=C(CCN1C(=O)c2ccccc2C1=O)Nc1sc2c(c1C(=O)NCC1CCCO1)CCC2 (centres undefined)	-4
C=CCc1c(C)[nH]c(=O)[nH]c1=O	-78
SMILES	Insulin prom act
Cn1c(NC(=O)Cc2cccc3ccccc23)cc(=O)n(C)c1=O	111
CN(C)c1ccc(NC(=O)COC(=O)CCC(=O)c2ccc(F)cc2)cc1	-3
COc1ccc(N(CC(=O)Nc2ccccc2SC)S(C)(=O)=O)cc1OC	614*
Cc1ccc(OCCCC(=O)NC(C)c2ccccc2)cc1 (centres undefined)	0
O=C(COn1nnc2ccc(C(F)(F)F)cc21)Nc1c(Cl)cccc1Cl	0
CC(=O)c1cn(CC(=O)Nc2ccc(C)c(C)c2)c2ccccc12	533*
O=C(c1ccc(-c2ccc([N+](=O)[O-])cc2)o1)N1CCCCC1	-7
Cc1cc(OCC(=O)Nc2ccc(CN3CCCCC3)cc2)ccc1Cl	0
Cc1ccc(C(=O)NCC(=O)NCC(=O)OCC(=O)c2cccs2)cc1	471*
O=C(Nc1ccccc1)O/N=C/c1ccccc1Cl	87*
COc1ccc(/C=N/NC(N)=S)cc1OC(=O)c1ccccc1	4
O=S(=O)(Nc1cc(C(F)(F)F)ccc1N1CCOCC1)c1ccc2ccccc2c1	386*
O=S(=O)(NCc1cccnc1)c1ccc2c(c1)OCCO2	469*
CCOc1ccc2oc(-c3ccccc3)c(C(=O)N3CCN(CCO)CC3)c2c1	314
Cc1cc(NCCO)c2ccccc2n1	-5
CCc1cccc(C)c1NC(=O)CSc1nnc(CCCOc2ccc(Cl)cc2Cl)n1C	3
COc1cc(NC(=O)CSc2nc3ccccc3n2-c2ccccc2)c(C)cc1[N+](=O)[O-]	7
O=C(/C=C/c1cccc([N+](=O)[O-])c1)NCCN1CCOCC1	7
COCc1nnc(N)s1	6
CC(=O)COC(=O)c1cccc(N2C(=O)C3C4C=CC(C4)C3C2=O)c1 (centres undefined)	-12
Cc1ccccc1CN1C(=O)CSc2ccc(C(=O)N3CCOCC3)cc21	8
Cc1cnc(C)c(N(C)NC(=S)Nc2ccccc2)n1	485*
COC(=O)C1=C(C)Nc2nnnn2C1c1ccccc1Cl (centres undefined)	8
Cc1ccc(N2CC(C(N)=O)CC2=O)cc1C (centres undefined)	543*
CCC(CC)c1nnc(NC(=O)CS(=O)(=O)Cc2ccccc2)s1	-43
SMILES	Insulin prom act
O=C(O)C1C2C=CC(O2)C1C(=O)NCc1ccccc1Br (centres undefined)	0
Cc1cc(=S)c2cccc(C)c2[nH]1	-7
COc1ccc(/C=N/NC(=O)CCc2c(C)n[nH]c2C)cc1O	8
CN(C)CCCNS(=O)(=O)c1ccc(Cl)s1	5
O=C(Nc1cccc(S(=O)(=O)N2CCOCC2)c1)[C@@H]1CCCN1S(=O)(=O)c1ccc(Cl)cc1	103
COc1ccc(Br)cc1C(=O)Nc1nnn(C)n1	0
COc1ccccc1N(CC(=O)NC(C)(C)C)S(=O)(=O)c1cccs1	10
Cc1nn(-c2cc(N3CCOCC3)ccc2N)c(=O)c2ccccc12	6
Cc1ccc(-n2[nH]c(C)c(C=Nc3ccc(Br)cn3)c2=O)cc1	119
NC(=S)Nn1c(-c2ccccc2)nc2ccccc2c1=O	3
Cc1nnsc1SCCNC(=O)c1ccc(F)cc1	7
CSc1cccc(NC(=O)CSc2ccc(C)cc2)c1	-7
CN(CC(=O)N1CCN(c2ccc(F)cc2)CC1)S(=O)(=O)c1ccc(F)cc1	79*
CC(C)Cn1c(N)c(C(=O)CSc2nnnn2C)c(=O)n(C)c1=O	-9
Clc1ccc(OCc2nnc(-c3ccccc3Br)o2)c(Cl)c1	120*
CCn1c(SCC(=O)Nc2cccc(NC(=O)c3cccs3)c2)nnc1-c1ccncc1	0
NS(=O)(=O)c1cccc(NC(=O)COC(=O)Cc2ccc(Cl)cc2)c1	7
O=C1CN(c2ccccc2F)C(=O)CN1c1ccccc1F	412*
CCn1c(SCC(=O)N2CCCC(C)C2)nnc1-c1ccc(S(=O)(=O)N2CCN(C)CC2)cc1 (centres undefined)	81*
COc1ccccc1NS(=O)(=O)c1ccc(N/N=C/c2c(C)nn(-c3ccccc3)c2N2CCCC2)c([N+](=O)[O-])c1	-4
OCc1cc(-c2ccc(Cl)c(Cl)c2)on1	-7
CCC(CC)=C(C#N)C(=O)NC1CCCCC1	-7
COc1ccc(-n2c(SCc3ccccn3)nc3c(c2=O)SCC3)cc1OC	6
CC(=O)N(C)C(c1ccc(N(C)C)cc1)c1nnnn1-c1c(C)cccc1C (centres undefined)	-9
COc1ccccc1NC(=O)CSc1nc2ccccc2cc1Cc1ccccc1	3
CCc1ccc(NS(=O)(=O)c2cccc3nonc23)cc1	0
CC(=O)Nc1sc(/C(C#N)=C/c2ccc(Cl)c(Cl)c2)nc1-c1ccc(C)cc1	223*
O=C(Cc1ccccc1)Nc1ccc(CN2CCOCC2)cc1	6
O=C(OCC(=O)c1c[nH]c2ccccc12)c1cc2ccccc2cc1O	0
COc1ccc([N+](=O)[O-])cc1NC(=O)CCN1CCN(CCO)CC1	-7
